Blank lines part the entries; values can stand above or below the compound they belong to.
Assays:
MT4 [1] = assay: Effective concentration required to achieve 50% protection of MT-4 cells against the cytopathic effect of HIV-1; I = Inactive; type: functional, cell-based, Homo sapiens
In short: (§1)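 MT-4 cells were infected with HIV-1 or mock-infected, then incubated with a range of test-compound concentrations. IC50 is the concentration giving 50% protection against HIV-1-induced cytopathic effect. CC50 is the concentration reducing viability of mock-infected cells by 50%. SI is CC50/IC50. Most determinations were run in duplicate and averaged.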

MT4 [2] = assay: (§2) Cytotoxic concentration required to reduce the viability of mock-infected MT-4 cells by 50%.; type: functional; conditions: Homo sapiens; in short: as §1
[3] = test system: Human immunodeficiency virus 1; assay: Effective concentration required to achieve 50% protection of MT-4 cells against the cytopathic effect of HIV-1.; type: functional, organism-based; conditions: Human immunodeficiency virus 1, MT4; in short: as §1
MT4 [4] = assay: Selectivity index measured as the ratio of CC50/IC50 values.; type: functional; in short: as §1
MT4 [5] = assay: as §2; type: functional, cell-based; conditions: Homo sapiens; in short: as §1

Compound: CC1Cn2c(O)nc3cccc(c32)CN1CC#N (configuration not stated)
IC50 (MT4 [1]): Not Active
CC50 (MT4 [2]): 508 µM

IC50 [3]: 19 µM
Compound: C=C(C)CN1Cc2cccc3[nH]c(=O)n(c23)C[C@@H]1C
Selectivity index (MT4 [4]): 11
CC50 (MT4 [2]): 222 µM

Compound: CC1Cn2c(O)nc3cccc(c32)CN1CC1=CCCCC1 (configuration not stated)
IC50 (MT4 [1]): Not Active
CC50 (MT4 [2]): 212 µM

IC50 [3]: 4 µM
Compound: CC(C)=CCN1Cc2cccc3nc(O)n(c23)C[C@@H]1C
Selectivity index (MT4 [4]): 105
CC50 (MT4 [2]): 427 µM

Compound: CCN1Cc2cccc3nc(O)n(c23)CC1C (configuration not stated)
IC50 (MT4 [1]): Not Active
CC50 (MT4 [2]): 592 µM

Compound: CC(C)=CCC/C(C)=C\CN1Cc2cccc3nc(O)n(c23)CC1C (configuration not stated)
IC50 (MT4 [1]): Not Active
CC50 (MT4 [2]): 44 µM

Compound: CC(=O)N1Cc2cccc3nc(O)n(c23)CC1C (configuration not stated)
IC50 (MT4 [1]): Not Active
CC50 (MT4 [2]): 175 µM

IC50 [3]: 855 µM
Compound: COC(=O)CN1Cc2cccc3nc(O)n(c23)CC1C (configuration not stated)
CC50 (MT4 [2]): 925 µM

Compound: C[C@H]1Cn2c(O)nc3cccc(c32)CN1
IC50 (MT4 [1]): Not Active
CC50 (MT4 [2]): 901 µM

IC50 [3]: 12.5 µM
Compound: CC(C)=CCN1Cc2cccc3nc(O)n(c23)CC1C (configuration not stated)
Selectivity index (MT4 [4]): 33
CC50 (MT4 [2]): 416 µM

Compound: C#C/C(C)=C/CN1Cc2cccc3nc(O)n(c23)CC1C (configuration not stated)
IC50 (MT4 [1]): Not Active
CC50 (MT4 [2]): 18 µM

Compound: C=C(CN1Cc2cccc3nc(O)n(c23)CC1C)C(=O)OCC (configuration not stated)
IC50 (MT4 [1]): Not Active
CC50 (MT4 [2]): 3 µM

IC50 [3]: 70 µM
Compound: C=CCN1Cc2cccc3[nH]c(=O)n(c23)CC1C (configuration not stated)
Selectivity index (MT4 [4]): 10
CC50 (MT4 [2]): 670 µM

Compound: C(=NC1CCCCC1)=NC1CCCCC1 [DICYCLOHEXYLCARBODIIMIDE]
IC50 [3]: 0.137 µM
Selectivity index (MT4 [4]): 1693
CC50 (MT4 [2]): 232 µM

IC50 [3]: 22 µM
Compound: CC(C)=CCN1Cc2cccc3nc(O)n(c23)C[C@H]1C
Selectivity index (MT4 [4]): 20
CC50 (MT4 [2]): 450 µM

Compound: CC1Cn2c(O)nc3cccc(c32)CN1Cc1ccc[nH]1 (configuration not stated)
IC50 (MT4 [1]): Not Active
CC50 (MT4 [2]): 92 µM

IC50 [3]: 44 µM
Compound: CC1Cn2c(O)nc3cccc(c32)CN1CC1CC1 (configuration not stated)
Selectivity index (MT4 [4]): 13
CC50 (MT4 [2]): 588 µM

Compound: C#CC(C)=CCN1Cc2cccc3nc(O)n(c23)CC1C (configuration not stated)
IC50 (MT4 [1]): Not Active
CC50 (MT4 [2]): 707 µM

Compound: CC1Cn2c(O)nc3cccc(c32)CN1CCO (configuration not stated)
IC50 (MT4 [1]): Not Active
CC50 (MT4 [2]): 776 µM

Compound: C=C(CN1Cc2cccc3nc(O)n(c23)CC1C)c1ccccc1 (configuration not stated)
IC50 (MT4 [1]): Not Active
CC50 (MT4 [2]): 3 µM

IC50 [3]: 29 µM
Compound: C/C=C(/C)CN1Cc2cccc3nc(O)n(c23)CC1C (configuration not stated)
Selectivity index (MT4 [4]): 4
CC50 (MT4 [2]): 106 µM

Compound: C=C(CN1Cc2cccc3nc(O)n(c23)CC1C)C(C)C (configuration not stated)
IC50 (MT4 [1]): Not Active
CC50 (MT4 [2]): 18 µM

Compound: C/C=C/C=C/CN1Cc2cccc3nc(O)n(c23)CC1C (configuration not stated)
IC50 (MT4 [1]): Not Active
CC50 (MT4 [2]): 378 µM

IC50 [3]: 35 µM
Compound: C/C=C\CN1Cc2cccc3nc(O)n(c23)CC1C (configuration not stated)
Selectivity index (MT4 [4]): 16
CC50 (MT4 [2]): 560 µM

IC50 [3]: 50 µM
Compound: C=CCCN1Cc2cccc3nc(O)n(c23)CC1C (configuration not stated)
Selectivity index (MT4 [4]): 11
CC50 (MT4 [2]): 552 µM

IC50 [3]: 37 µM
Compound: C=C(CC)CN1Cc2cccc3nc(O)n(c23)CC1C (configuration not stated)
Selectivity index (MT4 [4]): 2
CC50 (MT4 [2]): 66 µM

Compound: CC(C)N1Cc2cccc3nc(O)n(c23)CC1C (configuration not stated)
IC50 (MT4 [1]): Not Active
CC50 (MT4 [2]): 65 µM

IC50 [3]: 122 µM
Compound: CC1Cn2c(O)nc3cccc(c32)CN1C/C=C\c1ccccc1 (configuration not stated)
Selectivity index (MT4 [4]): 3
CC50 (MT4 [2]): 388 µM

IC50 [3]: 5.5 µM
Compound: O=c1[nH]cnc2c1ncn2[C@H]1CC[C@@H](CO)O1 [DIDANOSINE]
Selectivity index (MT4 [4]): 191
CC50 (MT4 [2]): 1050 µM

Compound: CC1Cn2c(O)nc3cccc(c32)CN1C/C=C/c1ccccc1 (configuration not stated)
IC50 (MT4 [1]): Not Active
CC50 (MT4 [2]): > 783 µM

IC50 [3]: 62 µM
Compound: C=C(Br)CN1Cc2cccc3nc(O)n(c23)CC1C (configuration not stated)
Selectivity index (MT4 [4]): 7
CC50 (MT4 [2]): 416 µM

Compound: CC(C)CN1Cc2cccc3nc(O)n(c23)CC1C (configuration not stated)
IC50 (MT4 [1]): Not Active
CC50 (MT4 [2]): 82 µM

IC50 [3]: 106 µM
Compound: CC1Cn2c(O)nc3cccc(c32)CN1Cc1ccco1 (configuration not stated)
Selectivity index (MT4 [4]): 5
CC50 (MT4 [2]): 529 µM

IC50 [3]: 100 µM
Compound: CCCCN1Cc2cccc3nc(O)n(c23)CC1C (configuration not stated)
Selectivity index (MT4 [4]): 5
CC50 (MT4 [2]): 501 µM

Compound: CC(C)=C(C)CN1Cc2cccc3nc(O)n(c23)CC1C (configuration not stated)
IC50 (MT4 [1]): Not Active
CC50 (MT4 [2]): > 876 µM

IC50 [3]: 47 µM
Compound: C=C(C)CN1Cc2cccc3[nH]c(=O)n(c23)CC1C (configuration not stated)
Selectivity index (MT4 [4]): 15
CC50 (MT4 [2]): 665 µM

IC50 [3]: 580 µM
Compound: C#CCN1Cc2cccc3nc(O)n(c23)CC1C (configuration not stated)
CC50 (MT4 [2]): 990 µM

IC50 [3]: 0.0015 µM
Compound: Cc1cn([C@H]2C[C@H](N=[N+]=[N-])[C@@H](CO)O2)c(=O)[nH]c1=O [ZIDOVUDINE]
Selectivity index (MT4 [4]): 6200
CC50 (MT4 [2]): 9.3 µM

Compound: CC(=O)CN1Cc2cccc3nc(O)n(c23)CC1C (configuration not stated)
IC50 (MT4 [1]): Not Active
CC50 (MT4 [2]): 760 µM

Compound: CC(C)OCCN1Cc2cccc3nc(O)n(c23)CC1C (configuration not stated)
IC50 (MT4 [1]): Not Active
CC50 (MT4 [2]): 504 µM

IC50 [3]: 58 µM
Compound: C/C=C/CN1Cc2cccc3nc(O)n(c23)CC1C (configuration not stated)
Selectivity index (MT4 [4]): 8
CC50 (MT4 [2]): 443 µM

IC50 [3]: 66 µM
Compound: C=CCN1Cc2cccc3[nH]c(=O)n(c23)C[C@@H]1C
Selectivity index (MT4 [4]): 10
CC50 (MT4 [2]): 670 µM

IC50 [3]: 71 µM
Compound: C=CC(=C)CN1Cc2cccc3nc(O)n(c23)CC1C (configuration not stated)
Selectivity index (MT4 [4]): 4
CC50 (MT4 [2]): 290 µM

IC50 [3]: 90 µM
Compound: CCCN1Cc2cccc3[nH]c(=O)n(c23)CC1C (configuration not stated)
Selectivity index (MT4 [4]): 8
CC50 (MT4 [2]): 722 µM

Compound: C=C(Cc1ccccc1)CN1Cc2cccc3nc(O)n(c23)CC1C (configuration not stated)
IC50 (MT4 [1]): Not Active
CC50 (MT4 [2]): 572 µM

Compound: CC1Cn2c(O)nc3cccc(c32)CN1Cc1ncc[nH]1 (configuration not stated)
IC50 (MT4 [1]): Not Active
CC50 (MT4 [2]): 685 µM

Compound: C#C/C=C/CN1Cc2cccc3nc(O)n(c23)CC1C (configuration not stated)
IC50 (MT4 [1]): Not Active
CC50 (MT4 [2]): 370 µM

Compound: COC(=O)/C=C/CN1Cc2cccc3nc(O)n(c23)CC1C (configuration not stated)
IC50 (MT4 [1]): Not Active
CC50 (MT4 [2]): 252 µM

Compound: C[C@@H]1Cn2c(O)nc3cccc(c32)CN1
IC50 (MT4 [1]): Not Active
CC50 (MT4 [2]): 901 µM

Compound: C=CCN1Cc2cccc3[nH]c(=O)n(c23)C[C@H]1C
CC50 (MT4 [5]): 592 µM
IC50 (MT4 [1]): Not Active
